Test results published in ChEMBL document CHEMBL4715831, “Design and synthesis of 2-((1H-indol-3-yl)thio)-N-phenyl-acetamides as novel dual inhibitors of respiratory syncytial virus and influenza virus A” (Eur J Med Chem, 2020).

Key:
[1] = test system: Respiratory syncytial virus; test: Antiviral activity against GFP-fused wild-type RSV subgroup A Long infected in human HEp-2 cells measured 24 to 72 hrs post infection by fluorescence assay; assay type: functional, cell-based
Summary of the method: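 HEp-2 cells plated, then after 24 h infected with RSV-mGFP using 3-fold serially diluted inocula starting from 3 × 10^4 pfu/well. Compounds came from a 100 mM DMSO stock, diluted as indicated. RFU read at 479/517 nm at 24, 48 and 72 h post-infection, with non-infected cells as background. Mean ± SD of at least three experiments.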

[2] = Cytotoxicity against human HEp-2 cells assessed as reduction in cell viability measured after 48 hrs by MTS assay; assay type: cell-based
Summary of the method: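 HEp-2 cells plated; after 24 h, compound added and cells incubated 48 h. MTS (2 mg/ml) then added for 3 h at 37 °C in 5% CO2 and absorbance read at 490 nm. Untreated control set as 100%.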

Influenza A virus [3] = test: Antiviral activity against Influenza A virus A/WSN/33(H1N1) infected in human HEK293T cells measured after 24 hrs by Gaussia luciferase reporter gene method; assay type: functional, organism-based; conditions: A/WSN/1933(H1N1); for EC50: HEK-293T
Summary of the method: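 HEK293T cells carrying a Gaussia luciferase reporter that is activated by IAV, infected with A/WSN/33 (H1N1) for 1 h at room temperature, then cultured 24 h at 37 °C with serially diluted compound. Supernatant Gluc read with coelenterazine-h (16.7 μM in PBS) as 0.5-s photon counts. Normalized to control set as 100%; ribavirin positive control; three experiments.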

[4] = Cytotoxicity against HEK293T cells assessed as reduction in cell viability measured after 48 hrs by CCK8 assay; assay type: cell-based, HEK-293T; conditions: human
Summary of the method: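 293T cells treated for 48 h with six compound concentrations from 12.5 to 200 μM, with DMSO-only cells as control. CCK-8 then added for 1 h at 37 °C and OD read at 450 nm. Mean ± SD of three experiments.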

[5] = Safety index, ratio of CC50 for HEK293T cells to EC50 for antiviral activity against Influenza A virus A/WSN/33(H1N1) infected in human HEK293T cells; assay type: toxicity, cell-based; conditions: read-out: Ratio CC50/EC50
[6] = Safety index, ratio of CC50 for human HEp-2 cells to EC50 for GFP-fused wild-type RSV subgroup A long infected in human HEp-2 cells; assay type: toxicity, cell-based; conditions: read-out: Ratio CC50/EC50
[7] = test system: Respiratory syncytial virus; test: Antiviral activity against GFP-fused wild-type RSV subgroup A Long infected in human HEp-2 cells assessed as relative fluorescence intensity at 20 uM pretreated for 1 hr followed by viral infection measured 24 to 72 hrs post infection by fluorescence assay; assay type: functional, Respiratory syncytial virus type A; conditions: time 24-73 hrs
Summary of the method: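 HEp-2 cells exposed to compound at 20 μM 1 h before RSV-mGFP infection (−1 h). GFP fluorescence read at 479/517 nm at 24, 48 and 72 h post-infection. Signal normalized to the DMSO control, set as 1; ribavirin was the positive control. Mean ± SD, three independent experiments.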

[8] = Antiviral activity against H3N2 infected in MDCK cells measured after 24 hrs by Gaussia luciferase reporter gene method; assay type: functional, cell-based, H3N2 subtype; conditions: Influenza A virus
Summary of the method: (§1)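 MDCK cells infected with IAV A/WSN/33 (H1N1) or H3N2 for 1 h at room temperature, then cultured in fresh DMEM with serially diluted compound for 24 h at 37 °C. Gluc activity in the medium read with coelenterazine-h (16.7 μM in PBS). Normalized to control set as 100%; ribavirin positive control; mean ± SD of three experiments.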

Influenza A virus [9] = test: Antiviral activity against Influenza A virus A/WSN/33(H1N1) infected in HEK293T cells assessed as relative fluorescence intensity at 20 uM pretreated for 2 hrs followed by viral infection and measured after 24 hrs by Gaussia luciferase reporter gene method; assay type: functional, A/WSN/1933(H1N1); conditions: time 26 hrs
Summary of the method: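 Time-of-addition assay: compound at 20 μM added before infection or at infection (0 h) in HEK293T-Gluc cells infected with A/WSN/33 (H1N1). Supernatant Gaussia luciferase measured after 24 h with coelenterazine-h. Values normalized to the DMSO control, set as 100%; ribavirin positive control. Mean ± SD, three independent experiments.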

Influenza A virus [10] = test: Antiviral activity against Influenza A virus A/WSN/33(H1N1) infected in MDCK cells measured after 24 hrs by Gaussia luciferase reporter gene method; assay type: functional, organism-based; conditions: A/WSN/1933(H1N1); summary of the method: as §1
Influenza A virus [11] = test: Antiviral activity against Influenza A virus A/WSN/33(H1N1) infected in human HEK293T cells assessed as inhibition of viral replication at 10 uM measured after 24 hrs by Gaussia luciferase reporter gene method relative to control; assay type: functional; conditions: A/WSN/1933(H1N1), HEK-293T

Cn1cc(S(=O)(=O)CC(=O)Nc2ccc(Cl)cc2Cl)c2ccccc21
EC50 [1]: > 128 µM
CC50 at 48 h [2]: > 1000 µM
EC50 (Influenza A virus [3]): 33.7 µM
CC50 at 48 h [4]: > 100 µM
selectivity ratio [5]: > 2.97

Cn1cc(SCC(=O)Nc2cccc(Cl)c2Cl)c2ccccc21
EC50 [1]: > 128 µM
CC50 at 48 h [2]: > 1000 µM
EC50 (Influenza A virus [3]): 14 µM
CC50 at 48 h [4]: > 100 µM
selectivity ratio [5]: > 7.26

COc1cccc2c(SCC(=O)Nc3ccc(Cl)c(Cl)c3)c[nH]c12
EC50 [1]: 17.3 µM
selectivity ratio [6]: 2.28
CC50 at 48 h [2]: 39.5 µM
EC50 (Influenza A virus [3]): 13.8 µM
CC50 at 48 h [4]: > 100 µM
selectivity ratio [5]: > 7.21

COc1ccc2c(SCC(=O)Nc3ccc(Cl)c(Cl)c3)c[nH]c2c1
Activity [1]: Dose-dependent effect
EC50 [1]: 5.79 µM
selectivity ratio [6]: 7.16
CC50 at 48 h [2]: 42.7 µM
EC50 (Influenza A virus [3]): 15.8 µM
CC50 at 48 h [4]: 78.4 µM
selectivity ratio [5]: 5

CCOc1ccccc1NC(=O)CSc1c[nH]c2cccc(OC)c12
EC50 [1]: 12.3 µM
selectivity ratio [6]: 17.9
CC50 at 48 h [2]: 220 µM
EC50 (Influenza A virus [3]): 11.2 µM
CC50 at 48 h [4]: > 100 µM
selectivity ratio [5]: > 8.8

NC(=O)c1ncn([C@@H]2O[C@H](CO)[C@@H](O)[C@H]2O)n1 [RIBAVIRIN]
RFU [7]: 0.04
EC50 [8]: 20.5 µM
EC50 [1]: 15.8 µM
RFU (Influenza A virus [9]): 0.67
selectivity ratio [6]: 17.3
CC50 at 48 h [2]: 274 µM
EC50 (Influenza A virus [3]): 25.1 µM
CC50 at 48 h [4]: > 100 µM
EC50 (Influenza A virus [10]): 16 µM
selectivity ratio [5]: > 3.99

Cn1cc(SCC(=O)Nc2c(Cl)cccc2Cl)c2ccccc21
inhibition at 10 µM (Influenza A virus [11]): > 85%
EC50 [8]: 1.5 µM
EC50 [1]: 17.3 µM
selectivity ratio [6]: 1.37
CC50 at 48 h [2]: 23.7 µM
Activity (Influenza A virus [3]): Dose-dependent effect
EC50 (Influenza A virus [3]): 3.5 µM
CC50 at 48 h [4]: > 100 µM
EC50 (Influenza A virus [10]): 1.75 µM
selectivity ratio [5]: > 28.6

Cn1cc(SCC(=O)Nc2cccc(Cl)c2)c2ccccc21
EC50 [1]: 23.9 µM
selectivity ratio [6]: 0.79
CC50 at 48 h [2]: 18.9 µM
EC50 (Influenza A virus [3]): 9.98 µM
CC50 at 48 h [4]: > 100 µM
selectivity ratio [5]: > 10

CCOc1ccccc1NC(=O)CSc1c[nH]c2cccc(Cl)c12
EC50 [8]: 2.33 µM
Activity [1]: Dose-dependent effect
EC50 [1]: 2.45 µM
selectivity ratio [6]: 2.92
CC50 at 48 h [2]: 7.15 µM
Activity (Influenza A virus [3]): Dose-dependent effect
EC50 (Influenza A virus [3]): 0.58 µM
CC50 at 48 h [4]: 25.2 µM
EC50 (Influenza A virus [10]): 2.67 µM
selectivity ratio [5]: > 41

O=C(CSc1c[nH]c2ncccc12)Nc1ccc(Cl)c(Cl)c1
EC50 [1]: > 128 µM
CC50 at 48 h [2]: > 256 µM
EC50 (Influenza A virus [3]): 31.6 µM
CC50 at 48 h [4]: > 100 µM
selectivity ratio [5]: > 3.1

Cn1cc([S+]([O-])CC(=O)Nc2cccc(Cl)c2)c2ccccc21 (configuration not stated)
EC50 [1]: > 128 µM
CC50 at 48 h [2]: > 1000 µM
EC50 (Influenza A virus [3]): 39.3 µM
CC50 at 48 h [4]: > 100 µM
selectivity ratio [5]: > 2.55

Cn1cc([S+]([O-])CC(=O)Nc2ccccc2Cl)c2ccccc21 (configuration not stated)
EC50 [1]: 12.3 µM
selectivity ratio [6]: 7.89
CC50 at 48 h [2]: 97.4 µM
EC50 (Influenza A virus [3]): 29.8 µM
CC50 at 48 h [4]: > 100 µM
selectivity ratio [5]: > 3.36

Cn1cc(SCC(=O)Nc2ccc(Cl)cc2Cl)c2ccccc21
EC50 [1]: > 128 µM
CC50 at 48 h [2]: > 1000 µM
EC50 (Influenza A virus [3]): 11.9 µM
CC50 at 48 h [4]: > 100 µM
selectivity ratio [5]: > 8.38

CCOc1ccccc1NC(=O)CSc1c[nH]c2ncccc12
EC50 [1]: > 128 µM
CC50 at 48 h [2]: > 1000 µM
EC50 (Influenza A virus [3]): 31.4 µM
CC50 at 48 h [4]: > 100 µM
selectivity ratio [5]: > 3.21

CCOc1ccccc1NC(=O)CSc1c[nH]c2cc(OC)ccc12
EC50 [1]: 23.1 µM
selectivity ratio [6]: 1.53
CC50 at 48 h [2]: 35.2 µM
EC50 (Influenza A virus [3]): 4.48 µM
CC50 at 48 h [4]: 88.2 µM
selectivity ratio [5]: 15.4
